Assay results pooled from the literature.
Target: Acetylcholinesterase (ACHE, Homo sapiens, UniProt P22303)

| SMILES | effect on | mode | method | tested at | quantity | result |
| --- | --- | --- | --- | --- | --- | --- |
| Nc1ncc(-c2nc(N3CCOCC3)nc(N3CCOCC3)n2)c(C(F)F)n1 | enzyme activity | inhibitor | – | 10 µM | remaining activity | 98% |
| CCOP(=O)(OCC)Oc1ccc([N+](=O)[O-])cc1 | enzyme activity | inhibitor | – | – | kinact/KI | 1510 M⁻¹ s⁻¹ |
| Cc1ncc(C)n2nc(/C=C/c3nc(N4CCCC4)cc(N4CCOCC4)n3)nc12 | enzyme activity | inhibitor | – | 10 µM | inhibition | 4% |
| COc1ccc(S(=O)(=O)N2CCCCC2)cc1C | ligand displacement | – | radioligand | 10 µM | inhibition | < 30% |
| CN(CCN1CCC(OC(=O)Nc2ccccc2-c2ccccc2)CC1)C(=O)c1ccc(CN2CCC(C(N)=O)CC2)cc1 | enzyme activity | inhibitor | – | 1 µM | inhibition | 9% |
| O=C(Nc1cccnn1)N1CCN([C@@H]2CCOc3cc(C(F)(F)F)ccc32)CC1 | enzyme activity | inhibitor | – | 20 µM | inhibition | -3% |
| COc1ccc2c(c1)[nH]c1c(C)nccc12 | enzyme activity | inhibitor | Ellman | 1 µM | inhibition | 33.8% |
| C[C@H](C(=O)N[C@H]1COc2ccccc2[C@@H]1S(C)(=O)=O)c1ccc(F)cc1 | enzyme activity | inhibitor | – | 10 µM | inhibition | 1% |
| CCN1C(=O)C=CC1=O | enzyme activity | inhibitor | – | 30 µM | inhibition | ~20% |
| COCc1c(-c2cc3cc(C)cc(OC)c3s2)c2c(N)ncnn2c1CN1CCNC(=O)C1 | enzyme activity | inhibitor | – | 10 µM | inhibition | -1% |
| Clc1ccc2c(C3CCN(CCc4c[nH]c5ccccc45)CC3)c[nH]c2c1 | enzyme activity | inhibitor | – | 10 µM | inhibition | 4% |
| O=C(O)c1ccccc1O | enzyme activity | inhibitor | Ellman | 20 µM | inhibition | 1.3% |
| C=CCn1c2cc(OC(=O)CCN3CCN(Cc4ccccc4)CC3)ccc2c2ccnc(C)c21 | enzyme activity | inhibitor | Ellman | 1 µM | inhibition | 36.4% |
| O=C1CN(C(=O)CCn2ccnc2)CC(O)CN1CCc1ccccc1 (stereo not drawn) | enzyme activity | inhibitor | Ellman | 10 µM | inhibition | 21.6% |
| c1ccc(C(NCCNC(c2ccccc2)c2ccccc2)c2ccccc2)cc1 | enzyme activity | inhibitor | – | 10 µM | inhibition | 13% |
